Data taken from ChEMBL document CHEMBL1932969, “Acyl derivatives of boswellic acids as inhibitors of NF-κB and STATs” (Bioorg Med Chem Lett, 2012).

Legend:
Type in all cases: functional
[1] = system: DU-145; assay: Anticancer activity against human DU145 cells assessed as growth inhibition at 50 uM after 48 hrs by SRB assay; settings: DU-145, 48 h, read-out: GI
Summary of the method: (§1)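 Cells exposed to test compounds at 50 µM for 48 h. Read-out is percent growth inhibition, with SEM given. 5-Fluorouracil and adriamycin serve as reference agents.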

[2] = system: PC-3; assay: Anticancer activity against human PC3 cells assessed as growth inhibition at 50 uM after 48 hrs by SRB assay; settings: PC-3, 48 h, read-out: GI; summary of the method: as §1
[3] = system: HT-29; assay: Anticancer activity against human HT-29 cells assessed as growth inhibition at 50 uM after 48 hrs by SRB assay; settings: HT-29, 48 h, read-out: GI; summary of the method: as §1
[4] = system: SW-620; assay: Anticancer activity against human SW620 cells assessed as growth inhibition at 50 uM after 48 hrs by SRB assay; settings: SW-620, 48 h, read-out: GI; summary of the method: as §1
[5] = system: COLO 205; assay: Anticancer activity against human COLO205 cells assessed as growth inhibition at 50 uM after 48 hrs by SRB assay; settings: COLO 205, 48 h, read-out: GI; summary of the method: as §1
[6] = system: HEp-2; assay: Anticancer activity against human Hep2 cells assessed as growth inhibition at 50 uM after 48 hrs by SRB assay; settings: HEp-2, 48 h, read-out: GI; summary of the method: as §1

Row | SMILES | inhibition of growth at 50 µM [1] | inhibition of growth at 50 µM [2] | inhibition of growth at 50 µM [3] | inhibition of growth at 50 µM [4] | inhibition of growth at 50 µM [5] | inhibition of growth at 50 µM [6]
1 | COC(=O)[C@@]1(C)[C@H](O)CC[C@@]2(C)[C@H]1CC[C@]1(C)[C@@H]2CC=C2[C@@H]3[C@@H](C)[C@H](C)CC[C@]3(C)CC[C@]21C | 85% | 54% | 35% | 46% | 43% | 26%
2 | COC(=O)[C@]1(C)[C@@H]2CC[C@]3(C)[C@H](C(=O)C=C4[C@@H]5[C@@H](C)[C@H](C)CC[C@]5(C)CC[C@]43C)[C@@]2(C)CC[C@@H]1O | 4% | 5% | 8% | 10% | 21% | 0%
3 | COC(=O)[C@@]1(C)C(=O)CC[C@]2(C)[C@H]3C(=O)C=C4[C@@H]5[C@@H](C)[C@H](C)CC[C@]5(C)CC[C@@]4(C)[C@]3(C)CC[C@@H]12 | 23% | 3% | 17% | 11% | 30% | 10%
4 | COC(=O)[C@@]1(C)C(=O)CC[C@]2(C)[C@H]3CC=C4[C@@H]5[C@@H](C)[C@H](C)CC[C@]5(C)CC[C@@]4(C)[C@]3(C)CC[C@@H]12 | 50% | 44% | 33% | 34% | 34% | 7%
5 | C[C@H]1[C@H](C)CC[C@]2(C)CC[C@]3(C)C(=CC(=O)[C@@H]4[C@@]5(C)CC[C@H](O)[C@](C)(C(=O)O)[C@@H]5CC[C@]43C)[C@H]12 | 84% | 70% | 44% | 45% | 49% | 51%
6 | C[C@H]1[C@H](C)CC[C@]2(C)CC[C@]3(C)C(=CC(=O)[C@@H]4[C@@]5(C)CC[C@@H](OC=O)[C@](C)(C(=O)O)[C@@H]5CC[C@]43C)[C@H]12 | 83% | 95% | 63% | 69% | 73% | 54%
7 | C[C@H]1[C@H](C)CC[C@]2(C)CC[C@]3(C)C(=CC[C@@H]4[C@@]5(C)CC[C@H](OC(=O)CCC(=O)O)[C@](C)(C(=O)O)[C@@H]5CC[C@]43C)[C@H]12 | 48% | 35% | 13% | 5% | 19% | 11%
8 | CCCC(=O)O[C@H]1CC[C@@]2(C)[C@@H](CC[C@]3(C)[C@@H]2C(=O)C=C2[C@@H]4[C@@H](C)[C@H](C)CC[C@]4(C)CC[C@]23C)[C@@]1(C)C(=O)O | 92% | 94% | 62% | 79% | 91% | 66%
9 | CCC(=O)O[C@H]1CC[C@@]2(C)[C@@H](CC[C@]3(C)[C@@H]2C(=O)C=C2[C@@H]4[C@@H](C)[C@H](C)CC[C@]4(C)CC[C@]23C)[C@@]1(C)C(=O)O | 89% | 96% | 64% | 72% | 83% | 63%
10 | COC(=O)[C@@]1(C)[C@H](O)CC[C@@]2(C)[C@H]1CC[C@]1(C)[C@@H]2C(=O)C=C2[C@@H]3[C@@H](C)[C@H](C)CC[C@]3(C)CC[C@]21C | 65% | 87% | 67% | 67% | 70% | 50%
11 | CC(=O)O[C@@H]1CC[C@@]2(C)[C@@H](CC[C@]3(C)[C@@H]2CC=C2[C@@H]4[C@@H](C)[C@H](C)CC[C@]4(C)CC[C@]23C)[C@@]1(C)C(=O)O | 3% | 44% | 93% | 93% | 91% | 85%
12 | CO[C@@]12[C@H](COC(N)=O)C3=C(C(=O)C(C)=C(N)C3=O)N1C[C@@H]1N[C@@H]12 [MITOMYCIN] | 48% | 55% | 60% | 55% | 43% | 58%
13 | CC(=O)O[C@H]1CC[C@@]2(C)[C@@H](CC[C@]3(C)[C@@H]2CC=C2[C@@H]4[C@@H](C)[C@H](C)CC[C@]4(C)CC[C@]23C)[C@@]1(C)C(=O)O | 87% | 56% | 31% | 35% | 32% | 42%
14 | C[C@H]1[C@H](C)CC[C@]2(C)CC[C@]3(C)C(=CC[C@@H]4[C@@]5(C)CC[C@@H](OC(=O)CCC(=O)O)[C@](C)(C(=O)O)[C@@H]5CC[C@]43C)[C@H]12 | 93% | 90% | 72% | 67% | 88% | 55%
15 | C[C@H]1[C@H](C)CC[C@]2(C)CC[C@]3(C)C(=CC[C@@H]4[C@@]5(C)CC[C@@H](OC=O)[C@](C)(C(=O)O)[C@@H]5CC[C@]43C)[C@H]12 | 90% | 95% | 76% | 87% | 90% | 72%
16 | CC(=O)O[C@H]1CC[C@@]2(C)[C@@H](CC[C@]3(C)[C@@H]2C(=O)C=C2[C@@H]4[C@@H](C)[C@H](C)CC[C@]4(C)CC[C@]23C)[C@@]1(C)C(=O)O | 83% | 62% | 44% | 44% | 54% | 47%
17 | COc1cccc2c1C(=O)c1c(O)c3c(c(O)c1C2=O)C[C@@](O)(C(=O)CO)C[C@@H]3O[C@H]1C[C@H](N)[C@H](O)[C@H](C)O1 [DOXORUBICIN] | 90% | 86% | 88% | 72% | 81% | 64%
18 | C[C@H]1[C@H](C)CC[C@]2(C)CC[C@]3(C)C(=CC(=O)[C@@H]4[C@@]5(C)CC[C@H](OC(=O)CCC(=O)O)[C@](C)(C(=O)O)[C@@H]5CC[C@]43C)[C@H]12 | 83% | 62% | 17% | 4% | 28% | 19%
